Measured values gathered from unrelated publications.
Protocols differ between the studies behind these lines.
ADRA1A: Alpha-1A adrenergic receptor (ADRA1A, Homo sapiens, UniProt P35348)
Tspo: Translocator protein (Tspo, Rattus norvegicus, UniProt P16257)
SQLE: Squalene monooxygenase (SQLE, Homo sapiens, UniProt Q14534)

Cc1cc(Oc2ncccc2CN2CCN(c3cccc(Cl)c3Cl)CC2)ccc1-c1c(C)c(=O)[nH]c(=O)n1C
Ki (ADRA1A; ligand displacement; radioligand): 1.93 µM

CCOC(=O)[C@@]12C[C@@H]1[C@@H](n1cnc3c(NCc4cccc(Cl)c4)nc(C#Cc4ccc(Cl)s4)nc31)[C@H](O)[C@@H]2O
Ki (Tspo; cell-free assay; radioligand): 0.51 µM

COc1ccc(Cl)cc1N1CCN(Cc2cccnc2Oc2ccc(-c3c(C)c(=O)[nH]c(=O)n3C)c(C)c2)CC1
Ki (ADRA1A; ligand displacement; radioligand): 0.353 µM

C=CC(=O)N1C[C@H](Nc2ncnc3[nH]ccc23)CC[C@@H]1C
Ki (Solute carrier family 22 member 6 (SLC22A6, Homo sapiens, UniProt Q4U2R8); transporter uptake; inhibitor; HEK293; pH 7.4): 156 µM

CCN(CC)C(C)CN1c2ccccc2Sc2ccccc21 (stereo not shown)
Ki (SQLE; enzyme activity; inhibitor): 0.65 µM

OC[C@@]12C[C@@H]1[C@@H](n1cnc3c(NC(C4CCC4)C4CCC4)nc(C#Cc4ccc(Cl)s4)nc31)[C@H](O)[C@@H]2O
Ki (Tspo; cell-free assay; radioligand): 0.67 µM

Cc1cc(Oc2ncccc2CN2CCN(c3ccccc3Cl)CC2)ccc1-c1c(C)c(=O)[nH]c(=O)n1C
Ki (ADRA1A; ligand displacement; radioligand): 0.93 µM

COc1cc2c3c(c1OC)-c1c(OC)ccc(-c4ccc(C#N)cc4)c1CC3N(C)CC2 (stereo not shown)
Ki (ADRA1A; cell-free assay; radioligand): 0.322 µM

Cc1cc(Oc2ncccc2CN2CCN(CCc3ccccc3)CC2)ccc1-c1c(C)c(=O)[nH]c(=O)n1C
Ki (ADRA1A; ligand displacement; radioligand): 0.296 µM

COc1cc(C2Oc3cc([C@H]4Oc5cc(O)cc(O)c5C(=O)[C@@H]4O)ccc3OC2CO)ccc1O (stereo partly shown)
Ki (SQLE; enzyme activity; inhibitor): 1.42 µM

Cc1cc(Oc2ncccc2CN2CCN(c3ccccc3[N+](=O)[O-])CC2)ccc1-c1c(C)c(=O)[nH]c(=O)n1C
Ki (ADRA1A; ligand displacement; radioligand): 1.98 µM

COc1cc(O)c2c(c1)oc(=O)c1c3cc(O)c(O)cc3oc21
Ki (Alpha-glucosidase MAL12 (MAL12, Saccharomyces cerevisiae S288c, UniProt P53341); enzyme activity; inhibitor): 30 µM

COc1cc2c3c(c1OC)-c1c(OC)ccc(N4CCOCC4)c1CC3N(C)CC2 (stereo not shown)
Ki (ADRA1A; cell-free assay; radioligand): 0.643 µM

O=c1cc(-c2ccc(O)cc2)oc2cc(O[C@@H]3O[C@H](CO)[C@@H](O)[C@H](O)[C@H]3O)cc(O)c12
Ki (SQLE; enzyme activity; inhibitor): 0.66 µM

N#Cc1ccc2c(c1)N(CCCN1CCC(O)CC1)c1ccccc1S2
Ki (SQLE; enzyme activity; inhibitor): 0.69 µM

O=C[C@H](O)[C@@H](O)[C@H](O)[C@H](O)COP(=O)(O)O
Ki (Hexokinase HKDC1 (Homo sapiens, UniProt Q2TB90); enzyme activity; inhibitor; pH 8): 3400 µM
